Sampled rows, rich in hits. Any-hit rate of the full collection: about 0.99%.
FN deposition inh: fibronectin deposition inhibition; AH1F fibroblasts, Alexa488-fibronectin deposition fluorescence, overnight; AID 743247; inhibition, % at 12.6 µM; 350,000 compounds, 0.086% hits;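 active means mean inhibition across replicates of 30% or more, regardless of how many single replicates reach that level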;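 further: positive control wells lacked labelled fibronectin entirely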
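material = AH1F fibroblast monolayer depositing Alexa488-labelled fibronectin into matrix | amount = 10000 AH1F cells/well | buffer or medium = DMEM plus 2% serum, read in PBS | incubation = 1 h cell adhesion before compound, then overnight fibronectin incubation | detection = fluorescence at 485 nm excitation, 525 nm emission | evaluation = percent inhibition as loss of matrix-bound fibronectin fluorescence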
CASP6 VEID inh: blocks human caspase-6 cleavage activity | purified caspase-6, Z-VEID-R110 cleavage fluorescence | inhibition, % at 12.5 µM | 350,000 compounds, 0.53% hits | P55212 | AID 686996;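 active means mean inhibition across replicates at least about 35%, with every replicate also reaching that limit, limit read from the data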;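 further: 0% = median of neutral control wells and 100% = no fluorescence left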
NSD2 HMT inh: blocks human histone methyltransferase NSD2 | 310,000 compounds, 0.54% hits | AID 743445 | inhibition, % at 12.5 µM | NSD2 peptide methylation, AlphaScreen, 120 min | O96028; in the data active means inhibition above about 50%
NPR1 activator: GC-A (human) enzyme activation | P16066 | HEK293 GC-A cells, cGMP TR-FRET, EC30 ANP; 0% at EC30 ANP, 100% saturating ANP | activation, % at 10 µM | 370,000 compounds, 0.14% hits | AID 1671463; in the data active means activation above about 40%
NPR2 activator: GC-B (human) receptor activation | P20594 | HEK293-GC-B cells, CNP EC30, cGMP TR-FRET; 0% at EC30 CNP, 100% saturating CNP | activation, % at 10 µM | 370,000 compounds, 0.11% hits;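 active means activation at 10 µM reaching about 35% in either raw or pattern-adjusted values, limit read from the data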
Target sequence (P20594 whole entry, looked up): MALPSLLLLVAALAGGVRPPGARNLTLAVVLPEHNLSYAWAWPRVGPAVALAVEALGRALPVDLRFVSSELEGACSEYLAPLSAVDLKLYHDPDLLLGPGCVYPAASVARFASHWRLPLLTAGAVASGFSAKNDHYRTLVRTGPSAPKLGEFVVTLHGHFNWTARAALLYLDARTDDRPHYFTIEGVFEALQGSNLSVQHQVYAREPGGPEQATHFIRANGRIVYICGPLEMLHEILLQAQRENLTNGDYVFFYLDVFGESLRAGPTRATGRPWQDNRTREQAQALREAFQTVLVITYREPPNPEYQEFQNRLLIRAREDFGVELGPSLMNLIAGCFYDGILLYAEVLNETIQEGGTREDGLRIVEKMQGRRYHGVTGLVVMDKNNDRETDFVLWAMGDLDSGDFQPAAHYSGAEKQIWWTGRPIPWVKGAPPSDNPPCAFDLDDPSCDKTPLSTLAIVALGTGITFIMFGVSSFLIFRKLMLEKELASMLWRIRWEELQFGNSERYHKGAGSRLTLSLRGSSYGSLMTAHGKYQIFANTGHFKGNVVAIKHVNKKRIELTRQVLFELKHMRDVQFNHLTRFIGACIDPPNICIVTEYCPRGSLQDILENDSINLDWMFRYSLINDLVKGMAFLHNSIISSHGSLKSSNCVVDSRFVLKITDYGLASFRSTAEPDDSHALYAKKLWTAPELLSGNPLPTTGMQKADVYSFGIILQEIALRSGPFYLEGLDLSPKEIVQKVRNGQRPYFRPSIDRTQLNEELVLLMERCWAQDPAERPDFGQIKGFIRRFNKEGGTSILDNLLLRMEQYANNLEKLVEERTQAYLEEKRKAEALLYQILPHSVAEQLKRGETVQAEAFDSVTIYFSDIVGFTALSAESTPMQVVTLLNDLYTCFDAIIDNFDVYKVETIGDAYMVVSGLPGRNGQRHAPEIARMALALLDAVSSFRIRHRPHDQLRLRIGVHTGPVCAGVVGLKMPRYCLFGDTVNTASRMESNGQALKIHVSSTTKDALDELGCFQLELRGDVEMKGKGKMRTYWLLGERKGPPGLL
CaV13 ICDI inh: Disruptors of the CACNA1D IQ motif to Ca2+-dependent inactivation inhibitor domain association, primary screening, Förster resonance energy transfer in intact living …. HEK cells, CFP/YFP FRET ICDI-IQ, plate reader, 10 min; percent FRET-ratio fall versus neutral wells. inhibition, % at 12.3 µM. 340,000 compounds, 0.098% hits;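 active means mean replicate inhibition of at least 30% and at least 1% of replicates passing that level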;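 further: 0% = median of the neutral control wells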
AlphaScreen art: counter-screen for NSD2 inhibitors: AlphaScreen artifacts; 1,500 compounds, 9.4% hits; shares compounds with NSD2 HMT inh; AID 1053174; AlphaScreen artifact counterscreen, preloaded methylated H4 peptide; AC35, µM (titrated, usually from 10 µM), for the others: at the highest dose activity change, negative = signal loss; call rule not given here
The depositor's hits bear a star; nt = no result shown.

SMILES	FN deposition inh	CASP6 VEID inh	NSD2 HMT inh	NPR1 activator	NPR2 activator	CaV13 ICDI inh	AlphaScreen art
Cc1ccc(C)c(-n2c3nc(=O)[nH]c(=O)c-3cc3cc([N+](=O)[O-])ccc32)c1	13	50*	60*	-2	-1	-6	-8%
CC(C)CN(C(=O)COC(=O)c1ccc([N+](=O)[O-])s1)c1c(N)n(Cc2ccccc2)c(=O)[nH]c1=O	-12	82*	65*	3	4	-7	-1%
COc1ccc(-n2nnnc2CNC(=O)C2CC(=O)N(c3ccc(F)cc3)C2)cc1 (stereo unspecified)	-1	-2	-4	1	1	-5	nt
O=C(CNc1ccc(F)cc1)N/N=C/c1c(O)ccc2ccccc12	6	3	70*	-2	-4	-27	1%
O=C(c1ccccc1F)N(Cc1cccs1)C1CCS(=O)(=O)C1 (stereo unspecified)	-1	3	85*	-4	7	-3	-2%
CCS(=O)(=O)NCC[C@@H]1CC[C@@H](NS(=O)(=O)c2cccc(Cl)c2)[C@H](CO)O1	nt	0	nt	nt	nt	nt	nt
C[C@@H]1CN([C@H](C)CO)C(=O)c2cc(-c3cccc(F)c3)cnc2O[C@@H]1CN(C)C(=O)C1CCC1	8	-1	nt	nt	nt	nt	nt
CS(=O)(=O)N(CC(=O)NCc1ccc2c(c1)OCO2)c1ccc(Cl)cc1	3	nt	0	-7	-1	-5	nt
CCN(CC)CCCNC(=O)C1CCN(C(=O)c2oc3cc4sc(N(C)C)nc4cc3c2C)CC1	-4	-12	57*	1	-2	-3	0%
Cc1nn(CC(=O)O)c(C)c1Cl	nt	nt	-1	3	4	nt	nt
Cc1ccc(N2CS(=O)(=O)/C(=C/N(C)C)C2=O)cc1	8	nt	64*	4	3	-6	-1%
CCOC(=O)CNC(=O)CSc1nc(-c2ccc(OC)cc2)ns1	-4	0	-2	4	2	-4	nt
CC1CC(C)CN(C(=O)COC(=O)c2ccc([N+](=O)[O-])o2)C1 (stereo unspecified)	-2	22	-1	-3	-3	-2	nt
S=C(NCC1CCCO1)N1CCN(c2ccccc2)CC1 (stereo unspecified)	5	1	-2	-3	4	-11	nt
COc1cc(N)c2ncccc2c1Br	-5	93*	152*	5	-3	-9	-2%
O=C(COC(=O)c1ccc([N+](=O)[O-])o1)NCc1ccccc1	-5	25	7	1	4	-5	nt
CN(C)CCCNC(=O)C[C@@H]1C=C[C@@H](NC(=O)c2ccccc2F)[C@H](CO)O1	-13	-3	nt	nt	nt	nt	nt
O=C(c1cc(-c2ccc(Cl)cc2)n(-c2ccc(Cl)cc2)n1)N1CCOCC1	nt	nt	58*	-5	-5	-5	-2%
CO[C@H]1CN(C)C(=O)c2cc(NC(=O)C3CCC3)ccc2OC[C@@H](C)N(Cc2ccc(F)cc2)C[C@@H]1C	-9	-2	nt	nt	nt	nt	nt
Cc1nc(COC(=O)c2cc(O)c3ccccc3c2O)cs1	-4	12	78*	0	-3	-6	-2%
COc1ccccc1S(=O)(=O)N[C@@H]1C=C[C@@H](CC(=O)NCc2cc(F)cc(F)c2)O[C@H]1CO	nt	0	nt	nt	nt	nt	nt
CN1CCCCCC1=Nc1ccc([N+](=O)[O-])cc1	0	-3	57*	1	2	-2	-2%
CCN1CCN(c2ncnc3scc(-c4ccc(OC)cc4)c23)CC1	-10	-3	64*	-8	5	-3	-4%
COc1cc(/C=C/C(=O)OCC(=O)NNC(=O)c2cc(Cl)ccc2OC)ccc1O	0	5	63*	-7	1	-2	2%
CC(C)N(Cc1ccccc1)C(=O)C1CCCN(c2ncnc3c2nc2n3CCCCC2)C1 (stereo unspecified)	2	-3	54*	-21	-16	-16	-3%
SMILES	FN deposition inh	CASP6 VEID inh	NSD2 HMT inh	NPR1 activator	NPR2 activator	CaV13 ICDI inh	AlphaScreen art
Nc1nc2c(Br)ccc(Br)c2cc1C(=O)NCc1cccc2ccccc12	-4	-1	nt	3	-10	-3	nt
O=C(CCC(=O)N1CCN(c2cccc(Cl)c2)CC1)N1CCN(c2ccccc2)CC1	2	-2	4	5	3	-12	nt
C[C@@H]1CN([C@H](C)CO)C(=O)c2cc(NC(=O)CCCN(C)C)ccc2O[C@@H](C)CCCCO[C@H]1CN(C)Cc1ccncc1	nt	0	nt	nt	nt	nt	nt
COc1cccc(-c2nn3c(-c4ccco4)nnc3s2)c1	-5	nt	90*	2	-1	-3	-5%
Cc1ccc(NC(=O)CCn2c(=O)oc3ccccc32)cc1	1	nt	55*	2	-1	nt	-1%
Nc1ncnc2c1nc(Br)n2[C@@H]1O[C@@H]2COP(=O)(O)O[C@H]2[C@H]1O	-3	nt	nt	4	6	-5	nt
NC(=S)c1cc2ccc(O)cc2oc1=O	nt	nt	8	38	14	13	nt
O=C(C[C@@H]1C[C@@H]2c3cc(NC(=O)c4cccnc4)ccc3O[C@@H]2[C@H](CO)O1)NCCN1CCCCC1	nt	22	nt	nt	nt	nt	nt
O=C(O)c1ccc(CSc2n[nH]c(-c3ccco3)n2)cc1	14	nt	108*	0	-2	-4	-5%
CO[C@@H]1CN(C)C(=O)c2ccc(NS(=O)(=O)c3ccc(Cl)cc3)cc2OC[C@@H](C)N(C(=O)Cc2cccnc2)C[C@H]1C	1	-1	nt	nt	nt	nt	nt
O=C(O)C[C@H]1CC[C@@H]2[C@H](COC[C@@H](O)CN2S(=O)(=O)c2ccc(Oc3ccccc3)cc2)O1	-7	10	nt	nt	nt	nt	nt
Cc1ccc(S(=O)(=O)Nc2ccc3c(c2)C(=O)N([C@H](C)CO)C[C@H](C)[C@@H](CN(C)C(=O)CCC(F)(F)F)OCCCC[C@H](C)O3)cc1	-7	-3	nt	nt	nt	nt	nt
Cc1ccc(S(=O)(=O)Nc2ccc3c(c2)C(=O)N([C@H](C)CO)C[C@H](C)[C@@H](CN(C)C(=O)Cc2ccccc2)OCCCC[C@@H](C)O3)cc1	-13	1	nt	nt	nt	nt	nt
O=C(NNS(=O)(=O)c1ccc(F)cc1F)c1csc(-c2cccnc2)n1	-1	6	54*	-4	-4	-20	-7%
Cc1[nH][nH]c(=O)c1C(c1ccc(-c2ccc(Cl)c(C(=O)O)c2)o1)c1c(C)[nH][nH]c1=O	12	nt	131*	2	-1	-5	2%
Cc1cccc(NC(=O)c2ccc(NS(=O)(=O)c3cccc4cccnc34)cc2)c1	-11	0	53*	-46	-28	-1	-5%
COC1=C(N)C(=O)c2nc(C)ccc2C1=O	1	56*	189*	0	0	-7	-1%

High-throughput results deposited in PubChem BioAssay by several laboratories.
